Results taken from publication PMC2191409 (The Journal of Experimental Medicine, 1994).

Test system: MZ2-MEL.61 cells (D-) expressing HLA-A1
Test: Peptide sensitization assay
Type: cell-based, human
Details: CTL clone 20/38
Procedure, shortened: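 Target cells (MZ2-MEL.61, antigen-loss D− variant, HLA-A1+) were 51Cr-labelled for 1 h at 37°C and washed extensively. 1,000 cells/well were preincubated 30 min at 37°C with various concentrations of synthetic test peptide (>90% HPLC purity; stock in 0.02 M PBS). CTL 20/38 were then added in equal volume at E/T 10:1. Chromium release was read after 4 h at 37°C. D+ and D− MZ2-MEL cells without peptide served as reference.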

## EVDPIGHVY [MAGE-6 derived peptide]
  Recognition by the anti-MZ2-D CTL clone: not recognized
